The RNAGym collection of RNA variant scans (doi:10.1126/science.aae0568)
This sample holds only a part of the variants without activity.

B1: tRNA (parent)
chain: GUUCCGUUGGCGUAAUGGUAACGCGUCUCCCUCCUAAGGAGAAGACUGCGGGUUCGAGUCCCGUACGGAACG

Variants of: B1
Assay: yeast fitness relative to wild type (ratio to wild type); higher = fitter; tRNA-Arg(CCU), competitive growth, 37 C, YPD
How it was run: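 Changes in genotype frequencies gave Darwinian fitness relative to wild type. Frequencies were read by 100-nucleotide paired-end sequencing of gene amplicons before and after pooled Saccharomyces cerevisiae strains, carrying tRNA-Arg(CCU) gene variants at the native locus, were competed in YPD at 37°C for 24 hours in six replicates. A genotype was kept only with ≥ 100 starting reads, and estimates < 0.5 were set to 0.5.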
Variant GUUCCGUUGGCGUAAUGGUAACGCGUCUCCCUCCUAAGGAGAAGGCUGCGGGUUCGAGUCCCGUACGGAACG has a yeast fitness of 0.991.
For GUUCCGUUGGCGUAAUGGUAACGCGUCUCCCUCCUAAGGAGAAGCCUGCGGGUCCGAGUCCCGUACGGAACG, the yeast fitness was 0.69.
For GUUCCGUUGGCGUAAUGGUAACGCGUCUCCCUCCUAAGGAGAAGCCUGCGGGUCCGAGUCCCGUAUGGAACG, the yeast fitness was 0.606.
For GUUCCGUUGGCGUAAUGGUAACGCGUCUCCCUCCUAAGGAGAAGCCUGCGGGUUCGAGCCCCGUACGGAACG, the yeast fitness was 0.874.
With GUUCCGUUGGCGUAAUGGUAACGCGUCUCCCUCCUAAGGAGAAGCCCGCGGGUUCGCGUCCCGUACGCAACG the yeast fitness was no more than 0.5.
Variant GUUCCGUUGGCGUAAUGGUAACGCGUCUCCCUCCUAAGGAGAAGCCUGCAGGUUCGAGUCCCGUACGGAACG has a yeast fitness of 0.969.
With GUUCCGUUGGCGUAAUGGUAACGCGUCUCCCUCCUAAGGAGAAGCCUGCAGGUUCGAGUCCUGUACGGUACG the yeast fitness was 0.561.
In the case of GUUCCGUUGGCGUAAUGGUAACGCGUCUCCCUCCUAAGGAGAAGCCUGCAGGUUCGAGUGCCGUGCGGAACG, the yeast fitness is reported as no more than 0.5.
In the case of GUUCCGUUGGCGUAAUGGUAACGCGUCUCCCUCCUAAGGAGAAGCCGGCGGGUUCGGGUCCCGUACGGAACG, the yeast fitness is reported as 0.605.
For GUUCCGUUGGCGUAAUGGUAACGCGUCUCCCUCCUAAGGAGAAGCCUGCCCGUUUGAGUCCCGUACCGAACG, the yeast fitness was no more than 0.5.
For GUUCCGUUGGCGUAAUGGUAACGCGUCUCCCUCCUAAGGAGAAGCCUGCGAGUUCGAGUCCCGUACGGAACG, the yeast fitness was 0.919.
Work on GUUCCGUUGGCGUAAUGGUAACGCGUCUCCCUCCUAAGGAGAAGCCUGCGGGUUCGAGUCCCGUAAGGAACG yielded a yeast fitness of 0.665.
Work on GUUCCGUUGGCGUAAUGGUAACGCGUCUCCCUCCUAAGGAGAAGCCUGCGGGUUCGAGUCCCGUAUGGAACG yielded a yeast fitness of 0.786.
In the case of GUUCCGUUGGCGUAAUGGUAACGCGUCUCCCUCCUAAGGAGAAGCCUGCGGAUUCGAGUCCCGUACGGAACG, the yeast fitness is reported as 0.731.
Work on GUUCCGUUGGCGUAAUGGUAACGCGUCUCCCUCCUAAGGAGAAGCCAGCGGGCUCGAGUCCCGUACGGAACG yielded a yeast fitness of no more than 0.5.
GUUCCGUUGGCGUAAUGGUAACGCGUCUCCCUCCUAAGGAGAAGCCUGCGGGUUCCAGUCCCGCACGGAACG gave a yeast fitness of 0.555.
In the case of GUUCCGUUGGCGUAAUGGUAACGCGUCUCCCUCCUAAGGAGAAGCCUGCGGGUUCGAUUCCCGUACGGAACG, the yeast fitness is reported as 0.675.
For GUUCCGUUGGCGUAAUGGUAACGCGUCUCCCUCCUAAGGAGAAGCCAGCGGGUUCGAGUCCCGUACGGAACG, the yeast fitness was 0.934.
In the case of GUUCCGUUGGCGUAAUGGUAACGCGUCUCCCUCCUAAGGAGAAGCCCGCGGGUUCGAGUCCCGUACGGAACG, the yeast fitness is reported as 0.951.
For GUUCCGUUGGCGUAAUGGUAACGCGUCUCCCUCCUAAGGAGAAGCCUGCAGGUUCGAGUCCCGUCCGGAACG, the yeast fitness was 0.634.
GUUCCGUUGGCGUAAUGGUAACGCGUCUCCCUCCUAAGGAGAAGCCUGCGGGUUCGAGUCCCCUACGGAACG showed a yeast fitness of 0.589.
Work on GUUCCGUUGGCGUAAUGGUAACGCGUCUCCCUCCUAAGGAGAAGCCUGCGGGUUCGAGUCCGGUCCGGAACG yielded a yeast fitness of 0.554.
For GUUCCGUUGGCGUAAUGGUAACGCGUCUCCCUCCUAAGGAGAAGCCUGCGGGUUCGAGUCCCGUACGUAACG, the yeast fitness was 0.739.
Work on GUUCCGUUGGCGUAAUGGUAACGCGUCUCCCUCCUAAGGAGAAGCCUGCGGGUUCGAGUCCCGUACGAAACG yielded a yeast fitness of 0.838.
Variant GUUCCGUUGGCGUAAUGGUAACGCGUCUCCCUCCUAAGGAGAAGCCUACGGGUUCGAGUCCUGUACGGAACG has a yeast fitness of 0.606.
With GUUCCGUUGGCGUAAUGGUAACGCGUCUCCCUCCUAAGGAGAAGCCUGCGCGUUCGGGUCCCGUACGGAACG the yeast fitness was no more than 0.5.
GUUCCGUUGGCGUAAUGGUAACGCGUCUCCCUCCUAAGGAGAAGCCUGCGGGUUCGAGUCCCGCACGGAACG gave a yeast fitness of 0.941.
For GUUCCGUUGGCGUAAUGGUAACGCGUCUCCCUCCUAAGGAGAAGCCUGCGGGCUCGAGUCCCGUAUGGAACG, the yeast fitness was no more than 0.5.
In the case of GUUCCGUUGGCGUAAUGGUAACGCGUCUCCCUCCUAAGGAGAAGCCUGCGGGUUCGAGUCCCCUAUGGAACG, the yeast fitness is reported as no more than 0.5.
With GUUCCGUUGGCGUAAUGGUAACGCGUCUCCCUCCUAAGGAGAAGCCUACGGGUUAGAGUCCCGUACGGAACG the yeast fitness was 0.544.
Variant GUUCCGUUGGCGUAAUGGUAACGCGUCUCCCUCCUAAGGAGAAGCCUGCGGGUUCGAGUCCCCCACGGAACG has a yeast fitness of no more than 0.5.
With GUUCCGUUGGCGUAAUGGUAACGCGUCUCCCUCCUAAGGAGAAGCCUGCGGGUUCGACUCCCGUACGGCACG the yeast fitness was 0.651.
For GUUCCGUUGGCGUAAUGGUAACGCGUCUCCCUCCUAAGGAGAAGCCUGCGGGUUCAAGUCCUGUACGGAACG, the yeast fitness was 0.711.
For GUUCCGUUGGCGUAAUGGUAACGCGUCUCCCUCCUAAGGAGAAGCCUGCGCGUCCGGGUCCCGUACGGAACG, the yeast fitness was no more than 0.5.
GUUCCGUUGGCGUAAUGGUAACGCGUCUCCCUCCUAAGGAGAAGCCUGCAGGUUCGAGUCCCCUACGGAACG gave a yeast fitness of 0.578.
GUUCCGUUGGCGUAAUGGUAACGCGUCUCCCUCCUAAGGAGAAGCCUCCGGGUUCGAGUCCCGUACGGAACG showed a yeast fitness of 0.833.
Work on GUUCCGUUGGCGUAAUGGUAACGCGUCUCCCUCCUAAGGAGAAGCCUGCGGGUUCGAGUCCGGUACGGAACG yielded a yeast fitness of 0.718.
Variant GUUCCGUUGGCGUAAUGGUAACGCGUCUCCCUCCUAAGGAGAAGCCUGCGGGUUCGAGUCCAGUACGGAACG has a yeast fitness of 0.622.
